Source: PubChem BioAssay (several laboratories)
MT stabilize HCS – microtubule stabilizers in HeLa cells. actives 0.83% (n = 200,000). HeLa tubulin immunostaining HCS, 24 h; share of cells brighter than vehicle mean+2SD. % tubulin-high responders, % at 10 µM;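 active means plate Z-score above 3 for both tubulin-high and condensed-nucleus cell shares, with cell loss under 80%, at 10 µM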;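 further: anti alpha tubulin signal scored within the nucleus-defined area of each cell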
bCat nuc transl – alters nuclear translocation of beta-catenin in HeLa cells. immunofluorescence imaging. nuclear translocation activity, % at 5 µM. actives 0.3% (n = 190,000). AID 1665;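 active means nuclear translocation activity above 50% at 5 µM, with a well cell count of 50 or more; inconclusive means wells under 50 cells across six images, flagged as toxic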;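 further: per-cell ratio of nuclear to cytoplasmic median beta-catenin stain intensity; plate controls were DMSO negative control for no effect and GSK-3 inhibitor IX positive control for full effect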
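System: HeLa cells, endogenous beta-catenin; compound dosing: 5 µM primary single dose, 0.1% DMSO, 0.02–20 µM confirmation series; incubation: 24 h compound exposure at 37°C, 5% CO2; signal: beta-catenin immunofluorescence imaging with DAPI; evaluation: % activation, nuclear-to-cytoplasmic median beta-catenin signal ratio per cell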
ROMK primary – modulators of human ROMK potassium channel. B-score at 10 µM. P48048. Tet-inducible ROMK, thallium flux fluorescence; actives lie on both sides. actives 2% (n = 130,000);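 active means signal ratio slope over the read window, or its plate-corrected B-score, at least 3 SD from the plate mean, either direction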;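 further: B-score of the F/F0 ratio slope over 7 to 12 s after thallium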
Target sequence (P48048 whole entry, looked up): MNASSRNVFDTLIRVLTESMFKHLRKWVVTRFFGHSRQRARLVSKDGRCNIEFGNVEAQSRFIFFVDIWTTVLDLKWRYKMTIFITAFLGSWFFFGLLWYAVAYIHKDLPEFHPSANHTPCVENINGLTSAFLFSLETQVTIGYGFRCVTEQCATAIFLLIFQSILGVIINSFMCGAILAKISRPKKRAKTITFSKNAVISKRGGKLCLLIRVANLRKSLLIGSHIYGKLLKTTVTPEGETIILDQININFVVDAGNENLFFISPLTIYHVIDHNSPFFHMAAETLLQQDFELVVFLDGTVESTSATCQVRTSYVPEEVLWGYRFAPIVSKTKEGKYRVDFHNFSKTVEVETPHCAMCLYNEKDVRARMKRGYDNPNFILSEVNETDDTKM
HSV replic up – HSV replication enhancement | HSV replication augmentation in cells, fold increase | maximum fold increase | actives 0.005% (n = 220,000) | AID 1956; in the data active means maximum fold increase above about 1.5; inconclusive means no clear call, values can overlap the other calls; tested in PC3 cells
INS promoter inh – TRM-6 insulin promoter activity inhibition | actives 0.9% (n = 130,000) | TRM-6 cells, insulin promoter-eGFP reporter, imaging; reporter expression induced with tamoxifen | inhibition, % at 2 µM;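 active means inhibition above the mean plus 3 SD, with well images judged a real hit on visual review, cut at about 60% in these data, passing the limit was not always enough; inconclusive means inhibition over the cutoff but images rejected on review; inactive means inhibition not above the cutoff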
ROMK hit retest – human ROMK channel modulation, retest confirmation. ROMK thallium flux, fluorescence ratio; stronger effect = lower value. shares compounds with ROMK primary. AID 1917. normalized thallium flux (F/F0 slope) at 10 µM. actives 54% (n = 3,000);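 active means Flux at 10 µM at least 3 SD below or above vehicle control mean in one or both replicates; inconclusive means no clear call, values can overlap the other calls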
Active calls of the source: *; i = inactive; u = inconclusive; x = not tested or not shown. Sampled rows, rich in hits. Any-hit rate of the full collection: about 2.4%.

SMILES	MT stabilize HCS	bCat nuc transl	ROMK primary	HSV replic up	INS promoter inh	ROMK hit retest
CCSc1nc2sc3c(c2c2nnc(SCC(=O)NCc4ccco4)n12)CCCC3	3	x	0.83	i	36	0.082
O=C(/C=C/c1ccc(Br)cc1)N1CCN(c2cccc(C(F)(F)F)c2)CC1	2	-2	x	i	x	0.077
CCN1/C(=C/c2ccc3cc(C)cc(C)c3[n+]2CC)Sc2cc(C)ccc21	13	3	-5.2*	x	-413	0.045*
O=[N+]([O-])c1c(Nc2ccccn2)cc(Cl)c2nonc12	x	0	-8.6*	i	x	0.043*
Cc1ccc(S(=O)(=O)N2CCN(c3ccc(C(=O)N4CCOCC4)cc3[N+](=O)[O-])CC2)cc1	3	-1	x	i	-64	x
O=C(CNC(=O)C1COc2ccccc2O1)N/N=C\c1ccc(Cl)cc1 (stereo unspecified)	x	-3	-2.1	i	x	x
COc1ccccc1OCC#CCNC1CCCCC1C (stereo unspecified)	5	1	0.23	i	x	x
Cc1ccc(NC(=O)COC(=O)C2CC2C)c(S(=O)(=O)N2CCCCC2)c1 (stereo unspecified)	2	-2	x	i	-6	x
CCCCCCCCCn1c2c(c(=N)c3c1CCC3)CCC2	4	-5	x	i	-177	0.043*
S=c1[nH]c2cc(-c3ccccc3)ccc2o1	x	-1	x	i	x	0.11*
CC1=NN(C(=O)Cc2ccccc2)C(O)(c2cccnc2)C1 (stereo unspecified)	4	-1	x	i	-22	x
COc1cccc(CNC(=O)CCC2CCCN(C/C=C/c3ccccc3OC)C2)c1 (stereo unspecified)	2	-4	-5.5*	i	x	0.065*
COc1ccc(C(=O)N/N=C/C(Br)=C/c2ccccc2)cc1	7	-2	x	x	x	x
CCCOc1cc(C)c(S(=O)(=O)NC2CC(C)(C)NC(C)(C)C2)cc1C	3	-4	-4.4*	i	-16	0.062*
CCCc1ccc(O)c(N=Cc2cc(Br)cc(OCC)c2O)c1	4	0	-2.2	x	57	0.078
Cn1c(N)c(C(=O)COC(=O)c2cccnc2Cl)c(=O)n(C)c1=O	2	-2	x	i	7	0.079
CC(=O)N1CCN(CC(=O)Nc2cccc(S(=O)(=O)N3CCCCCC3)c2)CC1	1	0	0.39	i	38	x
CC(=O)N=c1n(C)c2ccccc2n1CCOc1ccccc1	4	x	-0.26	i	-83	x
Cc1ccc(S(=O)(=O)NC2=NCN(C3CCCCC3)CN2)cc1	5	1	x	x	-125	u
CCN(c1ccccc1)S(=O)(=O)c1ccc(OC)c(NC(=O)CNCCc2ccccc2)c1	2	0	-6.6*	i	39	0.05*
Cc1c(Cl)cccc1NC(=O)CNC(=O)c1ccc(F)cc1	6	-1	x	i	12	u
COc1ccc(/C=C2/SC(c3ccc(C)cc3)=NC2=O)cc1OC	6	x	-3.2*	i	x	0.053*
COc1cc(C)c(Cl)cc1S(=O)(=O)NC1CC(C)(C)NC(C)(C)C1	2	2	-6.4*	i	x	0.052*
COc1cc(N2CCCC2)c(OC)cc1/C=c1/sc2nc3ccccc3n2c1=O	26	26	-2.5	x	x	0.051*
CCOC(=O)N1CCC(n2c(SCC(=O)NCCC3=CCCCC3)nc3ccccc3c2=O)CC1	6	-1	-7*	i	x	u
SMILES	MT stabilize HCS	bCat nuc transl	ROMK primary	HSV replic up	INS promoter inh	ROMK hit retest
Cc1cc(C)nc(/N=C(\N)Nc2cccc(OCc3ccccc3)c2)n1	x	26	x	i	x	0.055*
O=C(O)c1ccc2c(=O)n(-c3ccccc3F)c(=S)[nH]c2c1	2	0	-0.053	i	-35	x
CCCCCCCCCCOC(=O)C[N+](C)(C)C/C=C(/C)Cl	2	x	x	i	-39	0.057*
OCC1(CCc2ccccc2)CCN(Cc2cc(Cl)ccc2O)CC1	3	0	-0.37	i	x	x
COC(=O)CN(c1ccccc1)S(=O)(=O)c1cc(Br)ccc1OC	4	1	-0.51	i	x	x
O=C(Nc1ccccc1)Nc1ncc([N+](=O)[O-])s1	3	0	-1.8	i	28	0.064*
CCC(OCC(O)CN1CCN(CCN2C(=O)c3cccc4cccc(c34)C2=O)CC1)c1ccccc1 (stereo unspecified)	4	1	-3.6*	i	14	0.059*
CCn1ncc(C2=NOC(C(=O)Nc3c(C)n(C)n(-c4ccccc4)c3=O)C2)c1C (stereo unspecified)	4	1	x	i	x	x
O=S1CCCSC1c1cccnc1 (stereo unspecified)	3	x	0.057	i	15	0.076
COCCNC(=O)c1ccccc1NC(=O)c1ccccc1SC	3	1	3.2*	i	-83	0.084
CCOc1ccc(C(=O)N/N=C/c2cc([N+](=O)[O-])cs2)cc1	3	0	x	i	x	x
CC1CCCC(C(=O)O)N1C(=O)CCS (stereo unspecified)	2	x	2.2*	i	18	u
CCOCCOC(=O)c1[nH]c2c(c1C)C(=O)CC(c1cccs1)C2 (stereo unspecified)	13	63*	5.7*	i	x	0.076
CCCN1C(=O)c2cc(C(=O)Nc3ccc(OC)cc3OC)ccc2C1Nc1ccc(OC)cc1OC (stereo unspecified)	3	-1	-3.7*	i	x	u
CCCCCOc1ccc(CSC(=N)N)cc1[N+](=O)[O-]	2	1	x	i	-23	0.052*
CC(C)(C)C(=O)NCCc1nc2ccccc2n1CC(=O)c1ccc(Cl)cc1	4	-4	0.77	i	0	x
COc1ccccc1CN=Cc1[nH]c2ccc(Br)c(Cl)c2c1O	1	-13	-3.6*	i	x	0.044*
CCn1ncc(C2=NOC(C(=O)NCc3ccccc3)C2)c1C (stereo unspecified)	31*	64*	3.1*	i	-45	0.079
O=C1CC(c2cccs2)Cc2nc(NC(=O)C3CC3)ncc21 (stereo unspecified)	x	-2	-1.8	i	x	x
C=CCNC(=O)C1CC(c2cccc(OC)c2)=NO1 (stereo unspecified)	6	-1	0.78	i	x	x
O=C(NCCc1c[nH]c2ccccc12)C(=O)NCC(c1ccco1)N1CCN(c2ccccc2F)CC1 (stereo unspecified)	2	0	0.57	i	24	x
CN1C(=O)/C(=C/C=C2\SCCN2C)SC1=S	2	-2	-3*	u	-40	0.057*
CC(=O)Nc1ccc(S(=O)(=O)N2CCN(Cc3nc4sc(C)c(C)c4c(=O)[nH]3)CC2)cc1	x	-1	x	i	x	0.074
O=C1C(Cl)=C(N2CCC(C(=O)O)CC2)C(=O)c2ccccc21	x	-2	x	i	x	x
O=C(O)c1ccc(OCCn2ccnc2)cc1	3	-3	0.12	i	-7	0.073
CCn1cc(C(=O)N2CCN(c3ccc(F)cc3)CC2)c2cc(OC)c(OC)cc2c1=O	5	-4	-0.32	i	58	0.078
Cc1ccc(NC(=O)c2cc(S(=O)(=O)N3CCOCC3)c(Br)s2)cc1	6	0	x	i	-31	0.081
